# Rows were chosen to be rich in hits. Some 1.3% of all compounds tested hit in one or more screens of this group.
# CASP6 VEID inh: blocks human caspase-6 cleavage activity; actives 0.53% (n = 350,000); P55212; purified caspase-6, Z-VEID-R110 cleavage fluorescence; AID 686996; inhibition, % at 12.5 µM;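 active = mean inhibition across replicates at least about 35%, with every replicate also reaching that limit, limit read from the data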;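 also: 0% = median of neutral control wells and 100% = no fluorescence left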
# Target sequence (P55212 24-179 limits assumed): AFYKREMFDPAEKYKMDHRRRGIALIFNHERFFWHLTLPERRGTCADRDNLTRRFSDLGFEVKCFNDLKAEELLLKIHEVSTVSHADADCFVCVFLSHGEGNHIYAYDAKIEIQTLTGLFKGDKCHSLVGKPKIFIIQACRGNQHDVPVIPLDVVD
# Target sequence (P55212 194-293 limits assumed): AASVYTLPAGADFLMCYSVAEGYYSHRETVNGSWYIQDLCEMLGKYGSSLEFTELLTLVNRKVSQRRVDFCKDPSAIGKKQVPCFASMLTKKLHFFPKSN
# RAD54 branch: blocks human RAD54 Holliday junction branch migration. FAM/BHQ fluorescence. inhibition, % at 10.4 µM. Q92698. actives 0.14% (n = 360,000);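 active = mean normalized replicate activity at least 40 and at least half of replicates scoring 40 or more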;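 also: 0% = median of neutral control wells and 100% = median of positive control wells; inhibitors cause a drop in the FAM fluorescence signal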
# MLL AF4-AF9 inh: inhibitors of human MLL-AF4/AF9 interaction; AlphaScreen, biotin-AF4 peptide binding to FLAG-AF9; inhibition, % at 10 µM; actives 0.47% (n = 350,000); AID 651704;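 active = every replicate reaching a set inhibition limit, whatever the replicate mean, cut at about 25% in these data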;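 also: 0% = plate neutral control median and 100% = total signal loss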
# Xi reactivation: reactivates the inactive X chromosome in mouse fibroblasts | XiGFP mouse fibroblasts, % GFP-positive cells imaging, 3 d; cells co-treated with 5-aza-dC sensitizer; scaled so ellipticine positive control = 100% | activation, % at 7.58 µM | actives 0.055% (n = 360,000);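 active = mean normalized replicate activation at least 10% and every replicate at or above 10%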;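 also: 0% = median of on-plate neutral control wells and 100% = ellipticine 6 µM median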
#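 Assay system – SV40-immortalized XiGFP fibroblast cells, line 68-5-11 · Buffer or medium – DMEM supplemented with 5-aza-dC as sensitizing agent · Dosing – one concentration, pinned · Benchmarks – positive control ellipticine, 6 µM final · Times – 3 days compound exposure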
# S100A4 inh HTS: S100A4-myosin IIA interaction inhibition | AID 652163 | P26447 | actives 0.14% (n = 360,000) | inhibition, % at 10.7 µM | S100A4/TAMRA-MyoIIA peptide fluorescence polarization;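 active = mean inhibition of at least 70% across replicates, with every replicate also reaching that level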
#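 Test system: S100A4 monomer protein; Medium: HEPES pH 7.2 with CaCl2, KCl, NaCl, DTT, Triton; Probe or stimulus: TAMRA-labelled myosin IIA heavy-chain peptide probe, 5 nM; Doses: one dose per compound; Times: polarization read 5 min after assay mix addition, stable 5–60 min; Benchmarks: neutral control DMSO, positive control TFP.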
# RAD52 inh: RAD52 (human) annealing inhibition; P43351; recombinant RAD52 DNA annealing, FRET fluorescence; inhibition, % at 18.7 µM; actives 0.46% (n = 360,000);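 active = every replicate showing at least 50% inhibition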
# Target sequence (P43351 whole entry, looked up): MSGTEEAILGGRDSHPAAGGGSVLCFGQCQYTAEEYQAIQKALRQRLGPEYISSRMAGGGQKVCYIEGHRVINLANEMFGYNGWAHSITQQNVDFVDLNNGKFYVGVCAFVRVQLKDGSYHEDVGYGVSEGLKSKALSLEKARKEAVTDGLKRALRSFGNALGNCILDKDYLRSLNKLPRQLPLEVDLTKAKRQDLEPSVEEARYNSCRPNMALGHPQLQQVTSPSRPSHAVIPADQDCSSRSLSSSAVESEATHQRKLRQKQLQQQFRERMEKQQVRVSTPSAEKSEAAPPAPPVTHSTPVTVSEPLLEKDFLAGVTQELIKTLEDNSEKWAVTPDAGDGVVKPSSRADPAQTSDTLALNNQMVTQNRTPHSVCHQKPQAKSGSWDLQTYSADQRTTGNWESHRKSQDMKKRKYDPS
# * = called active by the depositor; ? = inconclusive; / = not tested or not shown; ! = a repeat was not active.
SMILES,CASP6 VEID inh,RAD54 branch,MLL AF4-AF9 inh,Xi reactivation,S100A4 inh HTS,RAD52 inh
C[C@H](CO)N1C[C@H](C)[C@H](CN(C)C(=O)CCCN(C)C)OCCCC[C@H](C)Oc2ccc(NC(=O)Nc3ccccc3)cc2C1=O,1.3,0.1,5.3,0.2,1.0,20.3
CCc1ccc(O)c(N=Cc2ccccc2O)c1,-0.1,/,3.2,/,-24.6,-14.9
O=C(COc1ccc(Cl)cc1Br)OCC(=O)c1ccc[nH]1,37.7*,-0.4,0.0,0.3,-2.6,-17.0
CCOC(=O)C1=C(COC(=O)c2ccc([N+](=O)[O-])o2)NC(=O)NC1C (stereo not given),42.8*,-3.3,1.4,0.0,-1.6,-11.3
CC(C)C[C@H]1CN(CCCC[C@H]2CNC(=O)C(=O)N2CC2CCCCC2)C(=O)C(=O)N1Cc1ccccc1,4.7,/,26.5*,0.0,-4.3,-2.2
CN1CCN(C(=O)C[C@@H]2CC[C@@H]3[C@H](COC[C@H](O)CN3C(=O)Nc3ccc(F)cc3)O2)CC1,0.3,2.5,-3.2,0.0,3.9,2.8
Cc1ccc(O)c(N=Nc2ccc(S(=O)(=O)N3CCCC3)cc2)c1,-0.5,2.3,9.5,60.7*,0.6,-11.1
CCCC(=O)Nc1ccc2c(c1)OC[C@H](C)N(CCc1ccccc1)C[C@H](C)[C@H](OC)CN(C)C2=O,/,/,/,-0.4,/,/
Cc1ccc(NC(=O)CN2C(=O)S/C(=C\c3ccc(C(=O)O)cc3)C2=O)cc1,43.3*,1.9,-0.6,0.0,-3.8,-1.8
Cc1ccc(N2CCN(/N=C/c3c(C)nn(-c4ccccc4)c3Cl)CC2)cc1,45.0*,/,-1.0,0.1,0.5,-7.0
COc1ccc(C2=NN(C(C#N)c3ccc(OC)cc3)C(c3ccccc3)C2)cc1 (stereo not given),-4.1,-1.7,29.0*,0.0,-2.2,-217.4
COc1ccc(Nc2n[nH]c(N)c2C(N)=O)cc1,1.6,/,29.0*,/,-3.3,-3.8
CC1CN(c2ccc([N+](=O)[O-])c(NCCOc3ccccc3)c2)CC(C)N1 (stereo not given),-4.8,11.5,7.0,0.0,0.3,3.5
CN(C)CCNC(=O)C(=O)Nc1cc2c3c(c1)CCC(=O)N3CCC2,-0.6,8.4,-2.0,0.0,2.4,2.7
C[C@@H]1CN([C@@H](C)CO)S(=O)(=O)c2ccc(C#Cc3ccncc3)cc2O[C@@H]1CN(C)CC1CC1,-1.5,2.7,1.4,0.1,-12.5,8.1
COc1ccc2c3c(n(C)c2c1)[C@@H](CO)N(C(C)=O)CC31CN(Cc2ccccc2OC)C1,/,/,-1.4,0.3,-9.1,20.2
Cc1ccc(C(=O)c2oc3ccccc3c2NC(=O)c2cc(-c3ccccc3O)n[nH]2)cc1,/,/,/,23.3*,/,/
O=C(NCC(c1ccco1)N1CCc2ccccc2C1)c1ccc(Cl)cc1 (stereo not given),63.4*,-7.1,-2.2,-0.1,6.7,-48.7
CO[C@H]1CN(C)C(=O)c2ccc(NC(=O)Nc3cccc(F)c3)cc2OC[C@H](C)N(C(=O)C2CC2)C[C@@H]1C,0.0,/,4.8,0.0,-1.6,7.4
O=C(N[C@@H]1CC[C@H](CCn2cc(C3CCCC3)nn2)O[C@H]1CO)c1cccnc1,-0.9,/,-7.7,0.0,-17.7,-10.1
COc1cccc(S(=O)(=O)N2C[C@@H]3N[C@H](C2)C3c2ccc(-c3cccc(C)c3)cc2)c1 (stereo not given in full),0.7,/,-4.1,0.1,-1.8,56.7*!
C[C@@H]1CCCCO[C@@H](CN(C)C)[C@@H](C)CN([C@H](C)CO)C(=O)c2cc(NC(=O)Nc3ccc(C(F)(F)F)cc3)ccc2O1,-3.0,-1.4,2.2,0.0,4.0,53.8*
C[C@H]1CN([C@@H](C)CO)C(=O)Cc2cc(NC(=O)Nc3ccc(C(F)(F)F)cc3)ccc2O[C@@H]1CN(C)S(C)(=O)=O,-2.3,0.7,3.2,0.3,5.3,-2.4
COc1ccc(-c2cc(NC=O)c3ncc(-c4cccc(OC)c4)n3c2)cc1,1.7,-0.4,-4.2,0.1,1.4,-37.5
O=C(c1ccc([N+](=O)[O-])cc1)N1CCc2ccccc21,0.0,/,47.0*,0.0,7.2,-10.0
SMILES,CASP6 VEID inh,RAD54 branch,MLL AF4-AF9 inh,Xi reactivation,S100A4 inh HTS,RAD52 inh
O=C(O)c1ccc(N=N/C(=N\Nc2ccc(C(=O)O)cc2)c2ccccc2)cc1,1.8,-1.5,2.4,0.0,1.3,-26.6
C[C@H](CO)N1C[C@H](C)[C@@H](CN(C)C(=O)Nc2ccc(F)cc2)Oc2c(NS(=O)(=O)c3cn(C)cn3)cccc2C1=O,0.8,6.4,-0.5,0.4,0.5,0.8
CCN(CC)Cc1cc(Nc2c3ccccc3nc3c4ccccc4n(C)c23)cc(CN(CC)CC)c1O,-52.2,/,55.5*,0.1,6.7,106.0*
COc1cccc(CNc2ccc3c(c2)ncn3C(C)C)c1OC,-0.1,-5.5,47.9*,0.2,14.6,-6.3
COc1ccc(CN(C)C[C@@H]2OCCCC[C@H](C)Oc3ccc(NS(=O)(=O)c4ccc(Cl)cc4)cc3C(=O)N([C@H](C)CO)C[C@@H]2C)cc1,0.5,-1.4,8.1,0.0,-5.3,55.3*
Cc1noc(C)c1NC(=O)Nc1ccc2c(c1)C(=O)N([C@@H](C)CO)C[C@@H](C)[C@@H](CN(C)C(=O)Nc1ccc(F)cc1)O2,/,12.4,/,0.1,-22.4,-4.7
CN(C)c1ccc(/C=C(/C#N)C(=O)NCc2ccccc2)o1,/,/,/,16.9*,/,/
O=C(C[C@@H]1C=C[C@@H](NS(=O)(=O)c2ccc(F)cc2)[C@H](CO)O1)NCc1ccncn1,-1.9,-0.6,-2.1,0.0,25.9,1.9
CCOC(=O)/C=C(\C)Sc1cc(O)c2ccccc2c1O,94.0*,2.7,18.6,0.1,-0.9,-2.3
CCCCCC(O)C=CC1C(O)CC(O)C1CC=CCCCC(=O)O (stereo not given),-1.3,-8.7,-4.5,-0.1,0.8,-7.2
Cc1nnc(NC(=O)c2cc(-c3ccco3)nc3ccccc23)s1,53.1*,1.7,5.6,-0.1,-7.6,-10.0
CCOC(=O)C1=C(COC(=O)c2cc([N+](=O)[O-])ccc2Cl)NC(=O)NC1C (stereo not given),-1.8,-5.7,3.5,0.1,-8.3,-8.7
CSCC[C@H](NS(=O)(=O)c1ccc(C(C)=O)cc1)c1nnc2ccccn12,36.7*,-7.4,-0.9,0.1,2.8,-9.0
CO[C@H]1CN(C)C(=O)c2cc(NC(=O)Nc3ccccc3)ccc2OC[C@@H](C)N(C(C)=O)C[C@H]1C,-2.2,-0.2,2.7,0.7,-5.1,14.6
CN(CCO)c1ccc(C=NNc2ccc([N+](=O)[O-])cc2S(=O)(=O)Nc2ccccc2C(=O)O)cc1,37.3*,-4.6,?,-0.1,-10.7,-44.1
C[C@H](CO)N1C[C@H](C)[C@@H](CN(C)Cc2ccc(Oc3ccccc3)cc2)Oc2ccc(N(C)C)cc2CC1=O,0.3,-20.5,71.7*,0.1,4.1,10.1
O=C(CCS(=O)(=O)c1ccc(Br)cc1)N1CCCCCC1,61.0*,0.0,-20.3,0.0,0.3,-4.4
Cc1ccc(C(=O)O)cc1N1C(=O)c2cccc3c([N+](=O)[O-])ccc(c23)C1=O,41.5*,-20.5,-12.6,2.9,4.0,-130.3
C[C@@H]1CN([C@@H](C)CO)C(=O)Cc2cc(N(C)C)ccc2O[C@@H]1CN(C)Cc1ccc(-c2ccccc2)cc1,-0.8,-7.5,42.2*,0.1,0.7,7.1
COc1cccc(/C=N/NC(=S)NCCc2ccccc2)c1,35.1*,2.4,-1.5,0.1,-2.3,-7.7

# Compound activity (PubChem BioAssay)
